Source: ChEMBL document CHEMBL1159098, “A new series of flavones, thioflavones, and flavanones as selective monoamine oxidase-B inhibitors” (Bioorg Med Chem, 2010)

Columns and labels:
[1] = target: T1, Amine oxidase [flavin-containing] A (Homo sapiens, UniProt P21397); experiment: Inhibition of human recombinant MAOA expressed in BTI-TN-5B1-4 cells at 100 uM by para-tyramine oxidation assay; format: cell-based; conditions: for inhibition (INH): human, bti-tn-5b1-4, 100 µM; for inhibition at 100 µM: BTI-TN-5B1-4, human
T1 sequence (P21397 whole entry): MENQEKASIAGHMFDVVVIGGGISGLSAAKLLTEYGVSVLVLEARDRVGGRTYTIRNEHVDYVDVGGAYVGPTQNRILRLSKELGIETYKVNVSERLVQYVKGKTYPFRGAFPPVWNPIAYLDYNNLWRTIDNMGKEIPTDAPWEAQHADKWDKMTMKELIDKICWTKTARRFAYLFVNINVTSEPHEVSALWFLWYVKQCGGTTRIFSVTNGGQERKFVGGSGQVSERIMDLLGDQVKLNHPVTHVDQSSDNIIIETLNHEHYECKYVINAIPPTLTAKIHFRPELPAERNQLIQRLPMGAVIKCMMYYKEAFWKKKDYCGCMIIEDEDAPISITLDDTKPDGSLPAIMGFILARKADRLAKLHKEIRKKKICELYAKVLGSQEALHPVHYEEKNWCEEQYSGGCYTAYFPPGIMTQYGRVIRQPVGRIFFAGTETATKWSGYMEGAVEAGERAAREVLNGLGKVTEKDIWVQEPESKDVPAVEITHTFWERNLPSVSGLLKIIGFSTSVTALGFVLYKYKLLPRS

[2] = target: T2, Amine oxidase [flavin-containing] B (Homo sapiens, UniProt P27338); experiment: Inhibition of human recombinant MAOB expressed in BTI-TN-5B1-4 cells at 100 uM by para-tyramine oxidation assay; format: cell-based; conditions: for inhibition at 100 µM: BTI-TN-5B1-4, human; for inhibition (INH): human, bti-tn-5b1-4, 100 µM
T2 sequence (P27338 whole entry): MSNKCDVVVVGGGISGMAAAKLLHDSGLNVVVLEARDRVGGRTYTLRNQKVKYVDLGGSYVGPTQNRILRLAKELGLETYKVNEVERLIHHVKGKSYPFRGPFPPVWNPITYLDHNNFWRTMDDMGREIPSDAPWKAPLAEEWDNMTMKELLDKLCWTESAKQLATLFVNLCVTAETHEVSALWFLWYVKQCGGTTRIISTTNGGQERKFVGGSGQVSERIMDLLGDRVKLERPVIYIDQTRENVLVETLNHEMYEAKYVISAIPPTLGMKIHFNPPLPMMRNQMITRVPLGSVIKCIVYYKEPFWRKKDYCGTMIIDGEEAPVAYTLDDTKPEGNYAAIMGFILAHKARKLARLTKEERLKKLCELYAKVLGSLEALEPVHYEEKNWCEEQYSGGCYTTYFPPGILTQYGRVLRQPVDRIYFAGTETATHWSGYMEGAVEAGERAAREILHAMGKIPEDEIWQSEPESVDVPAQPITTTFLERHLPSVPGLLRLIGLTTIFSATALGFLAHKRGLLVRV

[3] = target: T1, Amine oxidase [flavin-containing] A; experiment: Inhibition of human MAOA
Procedure, shortened: (§1)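 Recombinant human MAO-A or -B as microsomes from baculovirus-infected BTI-TN-5B1-4 insect cells, dosed to oxidize 165 pmol p-tyramine/min in controls (A 1.1 µg, B 7.5 µg protein). Preincubated with inhibitor 15 min at 37 °C in 0.05 M sodium phosphate pH 7.4. Started with 1 mM p-tyramine, 200 µM Amplex Red, 1 U/ml HRP (final). Resorufin fluorescence (ex 545/em 590 nm) read over 15 min at 37 °C, background subtracted.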

[4] = target: T2, Amine oxidase [flavin-containing] B; experiment: Inhibition of human MAOB; procedure, shortened: as §1
[5] = Inhibition of human monoamine oxidase
[6] = target: T2, Amine oxidase [flavin-containing] B; format: cell-based, BTI-TN-5B1-4
Homo sapiens = species: Homo sapiens; experiment: Selectivity for human MAOB over human MAOA
Procedure, shortened: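 Selectivity index = IC50(hMAO-A)/IC50(hMAO-B), both from Amplex Red/p-tyramine fluorimetric assays on insect-cell recombinant enzymes.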

[7] = target: T2, Amine oxidase [flavin-containing] B; experiment: Inhibition of human recombinant MAOB expressed in BTI-TN-5B1-4 cells at 100 nM before washing by centrifugation-ultrafiltration method; format: cell-based; conditions: BTI-TN-5B1-4, human
Procedure, shortened: (§2)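 Recombinant hMAO-B was incubated with one concentration of inhibitor in 0.05 M sodium phosphate pH 7.4 for 15 min at 37 °C. One aliquot was kept at 4 °C unwashed. The rest was washed three times by 30 kDa ultrafiltration (9000g, 20 min, 4 °C) and resuspended in buffer.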

[8] = target: T2, Amine oxidase [flavin-containing] B; experiment: Inhibition of human recombinant MAOB expressed in BTI-TN-5B1-4 cells at 100 nM after repeated washing by centrifugation-ultrafiltration method; format: cell-based; conditions: BTI-TN-5B1-4, human; procedure, shortened: as §2
[9] = target: T1, Amine oxidase [flavin-containing] A; experiment: Inhibition of human recombinant MAOA expressed in BTI-TN-5B1-4 cells at 500 uM before washing by centrifugation-ultrafiltration method; format: cell-based; conditions: BTI-TN-5B1-4, human
[10] = target: T2, Amine oxidase [flavin-containing] B; experiment: Inhibition of human recombinant MAOB expressed in BTI-TN-5B1-4 cells at 1 mM by para-tyramine oxidation assay; format: cell-based; conditions: bti-tn-5b1-4, 1000 µM

For Cc1ccc2c(=S)cc(-c3ccccc3)oc2c1, the “inhibition (INH)” value [1] was “Not Active” and the inhibition at 100 µM [2] was 40%.
Compound O=c1c(O)c(-c2ccc(O)c(O)c2)oc2cc(O)cc(O)c12 [QUERCETIN] has an IC50 [3] of 2.8 µM and an IC50 [4] of 90 µM.
In the case of S=c1cc(-c2ccccc2)oc2ccccc12, the “inhibition (INH)” value [1] is reported as “Not Active” and the inhibition at 100 µM [2] is reported as 40%.
In the case of O=c1cc(-c2ccc(O)cc2)oc2cc(O)cc(O)c12 [APIGENIN], the IC50 [3] is reported as 1.7 µM and the IC50 [4] is reported as 12.8 µM.
In the case of Cc1ccc2c(=S)cc(-c3ccc(F)cc3)oc2c1, the “inhibition (INH)” value [1] is reported as “Not Active” and the inhibition at 100 µM [2] is reported as 40%.
With Fc1ccc2c(=S)cc(-c3ccccc3)oc2c1 the inhibition at 100 µM [1] was 40% and the inhibition at 100 µM [2] was 40%.
In the case of Cc1ccc2c(=O)cc(-c3ccc(F)cc3)oc2c1, the “inhibition (INH)” value [1] is reported as “Not Active” and the inhibition at 100 µM [2] is reported as 40%.
In the case of COc1ccc(-c2cc(=S)c3ccc(F)cc3o2)cc1, the “inhibition (INH)” value [1] is reported as “Not Active” and the inhibition at 100 µM [2] is reported as 40%.
With Cc1ccc(-c2cc(=O)c3ccc(C)cc3o2)cc1 the inhibition at 100 µM [1] was 40% and the inhibition at 100 µM [2] was 40%.
O=C1c2c(O)cc(O)cc2O[C@H](c2ccc(O)c(O)c2)[C@H]1O [(+)-TAXIFOLIN] gave an IC50 [5] of 155 µM.
In the case of COc1ccc(-c2cc(=O)c3ccc(C)cc3o2)cc1, the inhibition at 100 µM [1] is reported as 40% and the inhibition at 100 µM [2] is reported as 40%.
In the case of COc1ccc(-c2cc(=S)c3ccc(C)cc3o2)cc1, the “inhibition (INH)” value [1] is reported as “Not Active” and the inhibition at 100 µM [2] is reported as 40%.
For O=c1cc(-c2ccc(F)cc2)oc2ccccc12, the inhibition at 100 µM [1] was 40% and the inhibition at 100 µM [2] was 40%.
For O=c1cc(-c2ccc(O)c(O)c2)oc2cc(O)cc(O)c12 [LUTEOLIN], the IC50 [3] was 4.9 µM and the IC50 [4] was 59.7 µM.
For COc1ccc2c(=S)cc(-c3ccc(F)cc3)oc2c1, the “inhibition (INH)” value [1] was “Not Active” and the inhibition at 100 µM [2] was 40%.
For COc1ccc2c(=O)cc(-c3ccccc3)oc2c1 [7-METHOXYFLAVONE], the “inhibition (INH)” value [1] was “Not Active” and the inhibition at 100 µM [2] was 40%.
For Cc1ccc2c(c1)OC(c1ccc(F)cc1)CC2=O (racemic), the “inhibition (INH)” value [1] was “Not Active”, the IC50 [6] was 0.13 µM and the Ratio IC50 (Homo sapiens) was over 769. The inhibition at 0.1 µM [7] was 38.4% and the inhibition at 0.1 µM [8] was 36.5%.
In the case of Cc1ccc2c(=O)cc(-c3ccccc3)oc2c1 [7-METHYLFLAVONE], the “inhibition (INH)” value [1] is reported as “Not Active” and the “inhibition (INH)” value [2] is reported as “Not Active”.
With O=C(NCCN1CCOCC1)c1ccc(Cl)cc1 [MOCLOBEMIDE] the inhibition at 500 µM [9] was 84.8% and the “inhibition (INH)” value [10] was “Not Active”.
In the case of COc1ccc2c(=S)cc(-c3ccccc3)oc2c1, the “inhibition (INH)” value [1] is reported as “Not Active” and the inhibition at 100 µM [2] is reported as 40%.
With Fc1ccc(-c2cc(=S)c3ccccc3o2)cc1 the “inhibition (INH)” value [1] was “Not Active” and the “inhibition (INH)” value [2] was “Not Active”.
For O=C1c2c(O)cc(O)cc2O[C@H](c2ccc(O)cc2)[C@H]1O [DIHYDROKAEMPFEROL], the IC50 [5] was 153 µM.
For O=c1cc(-c2ccccc2)oc2ccccc12 [FLAVONE], the inhibition at 100 µM [1] was 40% and the “inhibition (INH)” value [2] was “Not Active”.
In the case of Cc1ccc(-c2cc(=S)c3ccc(F)cc3o2)cc1, the inhibition at 100 µM [1] is reported as 40%, the IC50 [6] is reported as 1.61 µM and the Ratio IC50 (Homo sapiens) is reported as over 62.
With COc1cc(-c2cc(=O)c3c(O)c(OC)c(O)cc3o2)ccc1O [JACEOSIDINE] the IC50 [5] was 19 µM.
With O=C1CC(c2ccc(F)cc2)Oc2ccccc21 (racemic) the “inhibition (INH)” value [1] was “Not Active”, the IC50 [6] was 4.41 µM and the Ratio IC50 (Homo sapiens) was over 23.
In the case of O=C1CC(c2ccccc2)Oc2cc(F)ccc21 (racemic), the “inhibition (INH)” value [1] is reported as “Not Active”, the IC50 [6] is reported as 3.77 µM and the Ratio IC50 (Homo sapiens) is reported as over 27.
COc1c(O)cc2oc(-c3ccc(O)c(O)c3)cc(=O)c2c1O [EUPAFOLIN] gave an IC50 [5] of 25 µM.
COc1ccc(-c2cc(=S)c3ccccc3o2)cc1 showed an inhibition at 100 µM [1] of 40%, an IC50 [6] of 0.48 µM and a Ratio IC50 (Homo sapiens) of over 208.
In the case of Fc1ccc(-c2cc(=S)c3ccc(F)cc3o2)cc1, the “inhibition (INH)” value [1] is reported as “Not Active”, the IC50 [6] is reported as 6.89 µM and the Ratio IC50 (Homo sapiens) is reported as over 15.
For Cc1ccc(-c2cc(=S)c3ccccc3o2)cc1, the “inhibition (INH)” value [1] was “Not Active”, the IC50 [6] was 6.69 µM and the Ratio IC50 (Homo sapiens) was over 15.
With COc1ccc2c(c1)OC(c1ccc(C)cc1)CC2=O (racemic) the “inhibition (INH)” value [1] was “Not Active”, the IC50 [6] was 0.55 µM and the Ratio IC50 (Homo sapiens) was over 182.
O=c1cc(-c2ccccc2)oc2cc(F)ccc12 [7-FLUOROFLAVONE] gave an inhibition at 100 µM [1] of 40%, an IC50 [6] of 12.9 µM and a Ratio IC50 (Homo sapiens) of over 7.7.
